The record followed here is PubChem BioAssay AID821 (SRMLSC, 2007).

Each structure is given as a SMILES string. Active and inactive are the calls of the source.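 Rule for the calls: active = compounds whose fitted half-maximal concentration for reducing fibroblast viability is 100 µM or lower; inactive = the rest.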

One may read the viability as a read-out of living cells in per cent, often relative to untreated cells.

The nature of the experiment: inhibition of LL 47 lung fibroblast growth, concentration-response curve, selectivity screen for endothelial cell growth inhibitor project, cellular system, ATP luminescence readout (AID 821).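 Note: 100% = median of untreated cell-only wells and 0% = no luminescence.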 Conditions: LL 47 lung fibroblast viability, ATP luminescence; at 20 µM (top of the series). The gist of the method: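 Assay system: LL 47 human lung fibroblast cells | Amount: 1,150 cells/well | Schedule: 72 h exposure, 37 °C | Measured by: CellTiter-Glo luminescence | Measure: Percent viability relative to untreated wells, EC50 via 4-parameter fit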
Take `O=C(/C=C/NNC(=O)c1ccccc1)c1ccccc1`: the viability was 93.2% (inactive).
In the case of `CSc1nnc2n(-c3ccc(C)cc3)c(=O)c3c4c(sc3n12)COC(C(C)C)C4` (stereo not drawn) it was 109% (inactive); in that of `O=C(CCC1COc2ccccc2O1)Nc1ccc(Cl)cn1` (stereo not drawn), 95.5% (inactive).
The figure for `OC(COc1ccc(Cl)c2ccccc12)CN1CCN(c2ccccn2)CC1` (stereo not drawn) is 109% (inactive); for `COc1ccccc1N1CCN(C(=O)c2ccc(Br)s2)CC1` it is 103% (inactive); for `COC(=O)c1ccc(NC(=O)Nc2ccc(F)c(Cl)c2)cc1` it is 106% (inactive).
The figure for `c1ccc2c(c1)oc1c(NCCCN3CCOCC3)ncnc12` is 95.2% (inactive); for `CC(C)(C)n1cnc2cc(NS(=O)(=O)c3ccccc3)ccc21` it is 104% (inactive); for `COc1ccc(-c2cn3c(C)c(C(=O)Nc4cccc(NC(C)=O)c4)sc3n2)cc1` it is 109% (inactive).
For `Clc1ccccc1-c1ccc(/C=N/n2cnnc2)o1`, the viability is 111% (inactive).
The figure for `Cc1nn(C)c(C)c1NC(=O)CSc1nc(C2CC2)nc2c1cnn2-c1ccccc1` is 108% (inactive); for `C/C(=N\O)c1ccc2c3ccccc3n(C)c2c1` it is 111% (inactive).
The figure for `CC1=C(C)CS(=O)N(S(=O)(=O)c2ccc(Cl)cc2)C1` (stereo not drawn) is 106% (inactive); for `CCOc1cc(/C=N\NC(=O)Cn2nc([N+](=O)[O-])cc2C)ccc1OCc1cccc2ccccc12` it is 89.7% (inactive).
In the case of `Cc1cccc(Nc2nc(NCc3ccco3)nc(N3CCOCC3)n2)c1` it was 80.4% (inactive); in that of `COCCn1c(SCC(=O)Nc2ccc(NC(=O)c3ccco3)c(OC)c2)nc2ccccc2c1=O`, 99.1% (inactive).
On to `COc1cc2cc(C(c3nnnn3C3CCCC3)N3CCc4ccccc43)c(=O)[nH]c2cc1OC` (stereo not drawn), for which the viability is 92.9% (inactive).
The figure for `CC1(C)CSC(=S)N1S(=O)(=O)c1ccccc1` is 115% (inactive); for `COC(=O)CSc1nc2ccc(NC(=O)CSc3nnnn3Cc3ccccc3)cc2s1` it is 108% (inactive).
For the molecule `Cc1cc(C(=O)Nc2nc3ccc(S(C)(=O)=O)cc3s2)c(C)o1`, the viability was 92.9% (inactive).
For the molecule `CCCCC[n+]1ccn(C2=C([O-])c3ccccc3C(=O)/C2=N\S(=O)(=O)c2ccccc2)c1`, the viability is 86.4% (inactive).
In the case of `O=C(CSc1ccc2c(c1)OCCO2)Nc1ccc(Cl)cn1` it was 94.9% (inactive); in that of `COC(=O)C1=C(O)/C(=C\c2ccc(CNC(=O)C(=O)Nc3ccc(C)c(C)c3)o2)N=C1C`, 101% (inactive); in that of `O=C(Nc1ccc2c(c1)OCO2)c1cc(C2CC2)on1`, 104% (inactive).
Take `COc1ccc(-c2cc(C(=O)Nc3cc(C)n(Cc4ccc(Cl)cc4)n3)no2)cc1OC`: the viability was 102% (inactive).
The figure for `Cc1nc2c(-c3ccccc3)c(C)[nH]n2c(=O)c1Cl` is 119% (inactive); for `Cc1ccc2nc(NC(=O)CSc3ncnc4c3oc3ccccc34)sc2c1` it is 113% (inactive); for `CC(/C=N/n1cnnc1)=C\c1ccccc1` it is 109% (inactive).
In the case of `Cc1cc(NCCCN2CCOCC2)n2ncc(-c3ccc(Cl)cc3)c2n1` it was 84.9% (inactive).
The figure for `CCOc1ccc(-c2n[nH]c(C)c2Oc2ccc(OC)cc2)c(O)c1` is 93.9% (inactive); for `Cc1sc2nc(SCC(=O)NCc3ccco3)n(CCc3ccccc3)c(=O)c2c1C` it is 121% (inactive); for `CC(C)OC(=O)NCCOC(=O)Nc1cccc(Cl)c1` it is 103% (inactive).
Consider `Cc1cccc2c1N(CCCOc1ccc(C(C)(C)C)cc1)C(=O)C2=O`, for which the viability was 92.2% (inactive).
In the case of `O=C(CC1CCCCC1)c1c(O)c2ccccc2oc1=O` it was 88.5% (inactive); in that of `Cc1cccc(-c2nc(CN3CCCC(C(=O)NC4CCC(C)CC4)C3)c(C)o2)c1` (stereo not drawn), 85.4% (inactive).
In the case of `COc1ccc(CCC(=O)N2CCN(C3CCCCC3)CC2)cc1` it was 95.1% (inactive); in that of `O=C1CCCc2c1[nH]c1ccc(Br)cc21`, 107% (inactive).
For `CCCCCCn1c(N2CCN(c3ccccc3)CC2)nc2c1c(=O)n(C)c(=O)n2C`, the viability was 101% (inactive).
In the case of `CCCc1nc(SCC(=O)N2CCC(Cc3ccccc3)CC2)c2c(=O)n(C)c(=O)n(C)c2n1` it was 106% (inactive).
`CCN1CCN(c2ncc(C(=O)Nc3cc(Cl)c(OC)cc3OC)c3ccccc23)CC1`: the viability was 103% (inactive).
The figure for `O=C1CSC(c2ccccn2)N1Cc1cn2ccccc2n1` (stereo not drawn) is 99.9% (inactive); for `COC(=O)c1ccc2c(=O)n(Cc3ccco3)c(SCC(=O)Nc3ccccc3Cl)nc2c1` it is 104% (inactive).
In the case of `CCOc1ccc2nc(NC(=O)CN3CCC(n4nnc5cc(F)ccc54)CC3)sc2c1` it was 82.7% (inactive).
As to `Cc1occc1-c1nnc(SCC(=O)NCc2cccs2)n1-c1ccc(F)cc1`, the viability was 99.1% (inactive).
As to `Cn1c(CNc2cccc(Cl)c2)nnc1SCC(=O)OC1CCCCC1`, the viability is 86.7% (inactive).
For the molecule `Cc1cc(C)c2c(c1)SC1=NC(c3ccccc3)(C(F)(F)F)NC(=O)N12` (stereo not drawn), the viability is 102% (inactive).
The figure for `Cc1ccc(C)c(N2CCN(CCCNC(=O)Cn3cc4c(n3)CCCCC4)CC2)c1` is 83.3% (inactive); for `CC(C)(C)C1CC=C2C(C#N)=C(N)C(C#N)(C#N)C(c3cccs3)C2C1` (stereo not drawn) it is 94.4% (inactive).
As for `Cc1cc(NC(=O)COC(=O)C(Nc2ccc(C(F)(F)F)cc2Cl)C(C)C)no1` (stereo not drawn), the viability is 90.8% (inactive).
The figure for `Cc1nc2c(C(=O)NCCC(C)C)c[nH]n2c(=O)c1Cc1ccccc1F` is 99.7% (inactive); for `Cc1nn(Cc2ccc(Cl)c(Cl)c2)c(C)c1NC(=O)c1cc(-c2ccc3c(c2)OCO3)on1` it is 94.2% (inactive).
On to `c1ccc(CSc2nnc(-c3c[nH]c4ccccc34)o2)cc1`, for which the viability is 102% (inactive).
In the case of `Cc1c(CN(C)C(=O)c2sc3cc(Cl)ccc3c2Cl)cnn1C` it was 94.6% (inactive); in that of `Clc1ccc(Cn2cc(/C=N/n3cnnc3)c3ccccc32)c(Cl)c1`, 99% (inactive); in that of `Cc1ccc(-c2nc3cccnc3o2)cc1NC(=O)COc1ccc(C(C)(C)C)cc1`, 99.4% (inactive).
Regarding `COc1ccc(NC(=O)c2cc3n(n2)C(C(F)(F)F)CC(c2ccc(OC)cc2)N3)cc1` (stereo not drawn), the viability was 96.4% (inactive).
The figure for `Cc1ccc2[nH]c3c(NCc4ccco4)ncnc3c2c1` is 85.1% (inactive); for `CCOC(=O)c1cnc(-n2nc(C)cc2C)nc1NCc1ccc2c(c1)OCO2` it is 96.5% (inactive).
In the case of `CCCCCCOC(=O)C(C#N)c1nc2ccccc2nc1N1CCN(C)CC1` (stereo not drawn) it was 90.4% (inactive); in that of `OCCNc1nc2ccccc2n1-c1ncnc2sc3c(c12)CCC3`, 91.9% (inactive).
The figure for `Cc1ccc(-n2c(SCC(=O)Nc3ccc4c(c3)OCO4)nnc2-c2ccccn2)cc1` is 103% (inactive); for `O=C(Nc1ccc2nn(-c3ccccc3)nc2c1)c1ccc2c(c1)OCCO2` it is 105% (inactive).
Take `COC(=O)c1cc(COc2ccc3c(c2)oc(=O)c2ccccc23)c(C)o1`: the viability was 120% (inactive).
Take `CC(Nc1nc(N2CCN(S(C)(=O)=O)CC2)nc2ccccc12)c1ccccc1` (stereo not drawn): the viability was 92.9% (inactive).
Take `CC1CCCN(c2oc(-c3cccc4ccccc34)nc2C#N)C1` (stereo not drawn): the viability is 99.6% (inactive).
The figure for `CCOC(=O)c1ccc(NC(=O)c2c(C)[nH]c(C(=O)OCC)c2C)cc1` is 103% (inactive).
The figure for `COc1ccccc1N1CCN(CC(=O)c2c(C)[nH]c3cc(C)ccc23)CC1` is 86.8% (inactive).
In the case of `CCOC(=O)c1ccc2c(c1)NC(=O)C(N1CCN(c3ccc(OC)cc3)CC1)S2` (stereo not drawn) it was 84.9% (inactive); in that of `CCOc1ccc(NS(=O)(=O)c2ccc(OCC(=O)NCCCOC)cc2)cc1`, 93.1% (inactive); in that of `COc1ccc2cc3cc(C(=O)Nc4ccc5c(c4)OCCO5)oc3nc2c1`, 98.4% (inactive).
As to `Brc1cccc(-c2nnc3sc(CNC4CCCC4)cn23)c1`, the viability is 96.9% (inactive).
In the case of `COc1ccc(NC(=O)CSc2nnc(CNC(=O)COc3ccc(Cl)cc3)o2)c(OC)c1` it was 97% (inactive).
Consider `O=c1[nH]c(=O)n(Cc2ccccc2)c2nc(-c3ccco3)cc(C(F)(F)F)c12`, for which the viability is 81% (inactive).
The figure for `CCOc1cc(/C=C\c2[nH]c(=O)[nH]c(=O)c2[N+](=O)[O-])ccc1OC(C)CC` (stereo not drawn) is 90.9% (inactive); for `Cc1ccsc1/C=C/C1=Cc2c(sc(NC(=O)CSc3n[nH]c(N)n3)c2C#N)C(C)(C)C1` it is 112% (inactive); for `O=C(Cc1sc(-c2ccccc2Cl)nc1-c1ccccc1)Nc1ccccc1` it is 99.7% (inactive).
In the case of `Cc1ccc(C(=O)Nc2ncc(Cc3ccccc3)s2)o1`, the viability is 103% (inactive).
`CCCCc1oc2ccccc2c1C(=O)c1cc(I)c(OCCN(CC)CC)c(I)c1`: the viability was 88% (inactive).
`O=Cc1ccc(Sc2nnc(-c3ccccc3)o2)c([N+](=O)[O-])c1`: the viability was 89.9% (inactive).
The figure for `CSc1nc2c(cnn2-c2ccc(C)c(C)c2)c(=O)[nH]1` is 93.2% (inactive); for `CC[n+]1cc(-c2ccccc2)nc(N2CCOCC2)n1` it is 99.9% (inactive).
In the case of `CCOc1ccc(OCc2ccc(C(=O)NCC3CCCO3)o2)cc1` (stereo not drawn) it was 109% (inactive).
The figure for `Cc1ccc(S(=O)(=O)c2c(C)nn(C(C)(C)C)c2OC(=O)c2cccs2)cc1` is 104% (inactive).
